# Screening data from PubChem.
# The list is not random: actives were taken first. Their share in the collection is about 4.1%.
# KCNQ1 block – blocks the human KCNQ1 potassium channel. P51787. CHO-K1 KCNQ1, FluxOR thallium flux fluorescence; stronger effect = higher value. B-score at 10 µM. hit rate 1.3% among 310,000. AID 2642;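 active means compounds whose thallium flux B-score, printed positive for inhibition, exceeds three library SD while starting fluorescence stays within three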;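 further: channel opened by potassium depolarization with thallium stimulus after 20 min compound exposure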
# Cl transport mod – KCC2 (human) Cl- transport modulation; hit rate 2.2% among 190,000; KCC2 cells, thallium flux FluoZin-2 fluorescence; AID 1456; Q9H2X9; B-score of Tl+ flux slope (higher = more flux/activation; lower = inhibition) at 10 µM;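 active means thallium flux slope and its plate-corrected score both differing from the plate sample mean at a set confidence after two filtering rounds, in either direction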;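 further: slope of fluorescence scaled to starting intensity during 10 to 20 s after thallium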
# Target sequence (Q9H2X9 whole entry, looked up): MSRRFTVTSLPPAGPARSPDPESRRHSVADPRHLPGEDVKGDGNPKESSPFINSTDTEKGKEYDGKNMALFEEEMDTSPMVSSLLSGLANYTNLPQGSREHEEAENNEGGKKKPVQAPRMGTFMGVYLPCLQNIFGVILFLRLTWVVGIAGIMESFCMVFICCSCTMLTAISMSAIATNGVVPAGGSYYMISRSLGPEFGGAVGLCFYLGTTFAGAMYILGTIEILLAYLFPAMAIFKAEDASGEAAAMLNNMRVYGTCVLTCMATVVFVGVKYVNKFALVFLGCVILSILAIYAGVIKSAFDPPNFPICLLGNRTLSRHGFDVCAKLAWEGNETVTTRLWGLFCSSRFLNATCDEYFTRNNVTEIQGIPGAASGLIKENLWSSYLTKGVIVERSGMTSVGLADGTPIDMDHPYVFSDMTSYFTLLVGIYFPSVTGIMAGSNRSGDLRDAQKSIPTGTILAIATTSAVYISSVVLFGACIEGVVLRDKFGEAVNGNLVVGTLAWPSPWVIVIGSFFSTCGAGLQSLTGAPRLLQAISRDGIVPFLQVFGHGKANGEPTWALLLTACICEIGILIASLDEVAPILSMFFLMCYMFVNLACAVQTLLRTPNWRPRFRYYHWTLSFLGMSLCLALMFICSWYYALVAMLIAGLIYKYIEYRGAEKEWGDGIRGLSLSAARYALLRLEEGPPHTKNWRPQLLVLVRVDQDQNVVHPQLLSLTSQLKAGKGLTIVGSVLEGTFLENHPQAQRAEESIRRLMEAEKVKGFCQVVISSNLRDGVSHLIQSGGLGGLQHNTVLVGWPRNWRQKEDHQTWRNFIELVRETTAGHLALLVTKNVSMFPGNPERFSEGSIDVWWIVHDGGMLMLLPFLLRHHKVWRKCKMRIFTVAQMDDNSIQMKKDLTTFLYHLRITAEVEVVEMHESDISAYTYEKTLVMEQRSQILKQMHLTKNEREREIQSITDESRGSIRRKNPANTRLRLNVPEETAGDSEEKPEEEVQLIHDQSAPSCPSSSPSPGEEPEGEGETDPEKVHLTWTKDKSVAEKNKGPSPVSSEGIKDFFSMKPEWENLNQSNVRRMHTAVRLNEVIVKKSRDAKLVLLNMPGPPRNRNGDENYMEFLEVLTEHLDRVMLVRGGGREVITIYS
# KCNQ1 act – potentiators or activators of human KCNQ1 potassium channel | B-score at 10 µM | hit rate 0.35% among 310,000 | CHO-K1 KCNQ1, thallium flux FluxOR fluorescence; stronger effect = higher value | P51787 | AID 2648;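 active means fluorescence ratio B-score, a plate-corrected score, at least three library SD, with initial intensity B-score within 5 SD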
#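 System: CHO-K1 cells stably expressing KCNQ1 / Medium: assay buffer for compound exposure, DMSO matched across wells / Reagent: thallium- and potassium-containing depolarizing buffer / Compound: one concentration, matched DMSO / Incubation: 20 min compound pretreatment at room temperature / Measured by: kinetic FluxOR fluorescence, 10 s baseline plus 110 s post-stimulus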
# hERG protect – compounds protecting human hERG from proarrhythmic drug block. Q12809. CHO-hERG, FluxOR thallium flux, dofetilide IC70 present. activation (rescue from dofetilide block), less the hit threshold, % at 10 µM. hit rate 0.51% among 310,000;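 active means activation above the mean of controls blocked by dofetilide plus 5 SD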;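 further: thallium influx through hERG after potassium depolarization seen as dye fluorescence rise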
# KCNK9 block – human KCNK9 channel inhibition; Q9NPC2; HEK293 KCNK9, FluxOR thallium flux fluorescence; stronger effect = lower value; B-score at 10 µM; hit rate 1.2% among 310,000; AID 488922;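 active means ratio B-score over 3 SD below the library mean, with starting fluorescence within 5 SD of its mean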;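 further: negative B-score means less thallium flux so channel inhibition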
# KCNK3 block – human KCNK3 channel inhibition, primary screen; O14649; CHO-KCNK3 thallium flux, FluxOR fluorescence; stronger effect = lower value; B-score at 10 µM; hit rate 0.84% among 340,000; AID 602410;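 active means B-score under library mean minus 4 SD, starting fluorescence ratio at most library mean plus 5 SD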;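 further: more negative B-score means stronger inhibition of thallium flux through KCNK3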
# KCNK9 block conf – confirmation of human KCNK9 potassium channel inhibitors. shares compounds with KCNK9 block. HEK293 KCNK9 cells, FluxOR thallium flux fluorescence. inhibition, % at 10 µM. hit rate 43% among 4,900;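 active means thallium signal inhibited by more than 5 SD of the compound-free buffer control wells, on both duplicate plates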
# Kir2-1 spec – mouse Kir2.1 off-target activity of KCNK9 modulators; shares compounds with KCNK9 block; Kir2.1 cells, FluxOR thallium flux fluorescence; inhibition, % at 10 µM; hit rate 4% among 4,900; AID 492993;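 active means thallium signal drop more than 5 SD beyond the mean of the no-compound control wells, seen in both duplicate plates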;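 further: signal is fluorescence rise after thallium addition divided by baseline fluorescence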
# HEK293 Tl ctr – second counter-screen for KCNK9 modulators: effect in non-induced cells. shares compounds with KCNK9 block. non-induced KCNK9-HEK293, FluxOR thallium flux. inhibition, % at 10 µM. hit rate 40% among 4,900. AID 492997;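 active means thallium signal drop beyond 5 SD of the untreated control mean, on both duplicate plates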
# A number is an active result; n = inactive; x = no result shown.
SMILES,KCNQ1 block,Cl transport mod,KCNQ1 act,hERG protect,KCNK9 block,KCNK3 block,KCNK9 block conf,Kir2-1 spec,HEK293 Tl ctr
Cc1ccc(C2=NNC(C(O)C(O)C(O)C(C)O)S2)cc1 (stereo not drawn),n,n,n,n,n,n,x,x,x
CCn1cc(/C=C(\NC(=O)c2ccccc2F)C(=O)NCCN2CCOCC2)c2ccccc21,n,x,n,n,n,n,n,n,n
Oc1ccc(N=Nc2ccc3c(c2)OCCO3)c2ncccc12,n,x,15,29,n,n,n,n,n
COc1ccc(NS(=O)(=O)c2cc(OC)ccc2OC)cc1,n,x,n,n,n,n,x,x,x
COc1cc(OC)c(OC)cc1CN1CCN(c2ccc(F)cc2)CC1,n,n,n,n,n,n,n,n,n
N=c1c2c(-c3ccccc3)c(-c3ccccc3)n(Cc3ccco3)c2ncn1Cc1ccccc1,10,n,n,n,-15.4,n,59.5%,52.0%,27.5%
CC(=O)c1cccc(NC(=O)C(OC(=O)/C=C/c2ccc3c(c2)OCO3)c2ccccc2)c1 (stereo not drawn),n,n,n,n,-9.3,n,24%,n,n
Cc1ccccc1N1CCN(c2ncnc3scc(-c4cccs4)c23)CC1,n,x,n,n,-14,n,44%,n,n
CC(=O)N(CCC(c1ccco1)C(C)C)Cc1ccc(OC(C)C)cc1 (stereo not drawn),n,n,n,n,-16.1,n,37.0%,n,43.0%
COc1ccccc1N(C)S(=O)(=O)c1ccc(C(=O)N(C)Cc2ccc(OC(F)F)cc2)cc1,x,x,x,x,x,n,x,x,x
Cc1cc2ccccc2n2c(SCC(=O)N3CCc4ccccc4C3)nnc12,n,n,n,n,n,n,x,x,x
O=C(N/N=C/c1ccncc1)c1cccs1,n,x,n,n,n,n,x,x,x
C=CC[n+]1c(C)csc1Nc1ccc(C)cc1,n,x,n,n,n,n,x,x,x
COc1ccccc1N(CC(=O)NCCSCc1ccc(Cl)cc1)S(C)(=O)=O,n,x,n,n,n,n,x,x,x
COc1ccccc1-n1c2nc3ccccc3nc2c2c(=O)n(-c3cc(C)cc(C)c3)cnc21,n,n,n,n,-8.47,n,n,n,25.0%
CNC(=S)NCc1ccc2[nH]c3c(c2c1)CCCC3,n,n,n,n,n,n,x,x,x
Cc1ccc(NS(=O)(=O)c2cc(C(=O)NCCSc3ccc(C)cc3)ccc2C)cc1,n,x,n,n,n,n,n,n,n
O=c1nc(SCc2c(F)cccc2Cl)nc(-c2ccc(Cl)cc2)[nH]1,n,n,n,n,n,n,x,x,x
O=C(/C=C/c1ccc([N+](=O)[O-])cc1)c1ccco1,n,x,n,n,n,n,x,x,x
Cc1ccc(-c2cccc(C(=O)NCCc3ccccc3)n2)c2ccccc12,n,n,n,n,-17,n,76%,n,32%
CC(C)(C)n1nnnc1C(c1ccc(C(F)(F)F)cc1)N(Cc1ccc(F)cc1)Cc1ccco1 (stereo not drawn),n,n,n,n,-10.5,n,41.5%,n,31.0%
Fc1ccc(Cn2nnnc2C(c2ccc(Cl)cc2)N2CCSCC2)cc1 (stereo not drawn),n,n,n,n,-9.37,n,40.0%,n,44.0%
C=CC(C)(C)O[C@@H]1O[C@H](CO)[C@@H](O)[C@H](O)[C@H]1O,x,x,x,x,x,n,x,x,x
COc1ccc(C)cc1Nc1n[n+](-c2ccccc2)c(-c2c(OC)ccc3ccccc23)s1,x,x,x,x,x,n,x,x,x
CN(C1CCCCC1)S(=O)(=O)c1cccc(C(=O)OCC(=O)NC2CCCc3ccccc32)c1 (stereo not drawn),n,n,n,n,-9.46,n,55.5%,n,n
SMILES,KCNQ1 block,Cl transport mod,KCNQ1 act,hERG protect,KCNK9 block,KCNK3 block,KCNK9 block conf,Kir2-1 spec,HEK293 Tl ctr
CC(C)(C)n1nnnc1C(c1ccc(F)cc1)N(Cc1ccc(F)cc1)Cc1ccco1 (stereo not drawn),7,n,n,n,-15,n,71.5%,n,40.0%
CC(C)Cn1c(=O)c2c(nc3n2CCCN3CCc2ccccc2)n(C)c1=O,n,n,n,n,-8.6,n,46%,n,n
O=C(Nc1ccnn1C1CCN(Cc2ccc(O)c(Cl)c2)CC1)C1CCCC1,n,x,n,n,n,n,x,x,x
O=[N+]([O-])c1cc(/C=N\Nc2ccccn2)ccc1Cl,n,x,n,n,n,n,x,x,x
O=C(c1cc(-c2cccnc2)nc2ccccc12)N1CCN(S(=O)(=O)c2ccc(Cl)s2)CC1,x,x,x,x,x,n,x,x,x
COc1cc(/C=C/C(=O)OCC(=O)NC(=O)C2COc3ccccc3O2)ccc1OC(F)F (stereo not drawn),x,x,x,x,x,n,x,x,x
Cc1cccc(N2CCN(Cc3nc(-c4ccc(F)cc4F)oc3C)CC2)n1,n,n,n,n,n,n,n,n,n
CCCCNC(=O)CSc1nc2ccccc2c(=O)n1CC1COc2ccccc2O1 (stereo not drawn),n,n,n,n,n,n,x,x,x
O=C1/C(=C/c2ccncc2)SC(=S)N1C1CCCCC1,n,n,n,n,n,n,x,x,x
CC(=O)c1cc(CC=C(C)C)c(O)cc1O,n,n,n,n,-8.6,n,27%,n,n
COc1cccc(OC)c1C(=O)Nc1ccc2c(c1)CCCN2S(=O)(=O)c1ccc(C)cc1,n,x,n,n,n,n,x,x,x
CC(C)OC(=O)CSc1nnc(-c2cnccn2)n1Cc1ccco1,n,n,n,n,n,n,x,x,x
O=S(=O)(c1cccc(S(=O)(=O)N2CCCC2)c1)c1cccc(S(=O)(=O)N2CCCC2)c1,n,n,n,n,-9.2,n,54%,n,n
CCOC(=O)CCS(=O)(=O)c1nc(-c2ccccc2)cc(C(F)(F)F)n1,n,n,n,n,n,n,x,x,x
Cc1ccc(NC2(c3nnnn3-c3c(C)cccc3C)CCCCC2)cc1,n,n,n,n,-8.9,n,48%,n,44%
Clc1ccc(CN2CCN(c3ncnc4scc(-c5cccs5)c34)CC2)cc1,7,x,n,n,-13,n,34%,n,n
COc1ccccc1NC(=O)C(C)OC(=O)CC1CCCCC1 (stereo not drawn),x,x,x,x,x,n,x,x,x
